Source: ChEMBL document CHEMBL1122131, “1,1,2-triphenylbut-1-enes: relationship between structure, estradiol receptor affinity, and mammary tumor inhibiting properties” (1982)

Key:
Mus musculus [1] = assay: Anti-neoplastic effect in estrogen and progesterone receptor positive hormone-dependent postmenopausal human mammary carcinoma bearing mice at 2.2 mg/kg/day; assay type: functional
Outline: (§1)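 Human ER- and PR-positive, hormone-dependent postmenopausal mammary carcinoma, serially transplanted in NMRI nu/nu mice (castrated females or males, about 25 g, 6–7 weeks old, 10–12 per group). Drug given sc in olive oil 6 times/week; controls received vehicle for 4–6 weeks. Two tumor diameters measured weekly. Size is relative to treatment start (=1), averaged after 4 weeks. Compared with controls at α ≤ 0.05.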

[2] = target: Estrogen receptor (Bos taurus) (UniProt Q9XSB5+P49884); assay: Binding affinity against Estrogen receptor in calf-uterine cytosol relative to 17-beta-estradiol using [3H]estradiol.; assay type: protein assay
Outline: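 Calf uterine cytosol was incubated with [3H]estradiol and six concentrations of unlabeled competitor at 4 °C for 16 h. Incubation was stopped with dextran-coated charcoal; after centrifugation, supernatant radioactivity was counted. The concentrations of estradiol and of test compound giving 50% displacement were read from a semilog plot. Relative binding affinity = [E2]/[I] × 100.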

Mus musculus [3] = assay: Anti-neoplastic effect in estrogen and progesterone receptor positive hormone-dependent postmenopausal human mammary carcinoma bearing mice at 3.4 mg/kg/day; assay type: functional; outline: as §1
Mus musculus [4] = assay: Anti-neoplastic effect in estrogen and progesterone receptor positive hormone-dependent postmenopausal human mammary carcinoma bearing mice at 2.5 mg/kg/day; assay type: functional; outline: as §1
Rattus norvegicus [5] = assay: Percent partial remission in DMBA-induced hormone-dependent mammary carcinoma bearing rats at 6.83 mg/kg/day; assay type: functional
Outline: (§2)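 Female Sprague-Dawley rats received one 20 mg DMBA dose by gastric intubation at age 50 days. About 4 weeks later, rats with at least one tumor over 140 mm² were grouped in tens. Drug given sc in olive oil 6 times/week. Read-outs were tumors classed as complete remission, partial remission, no change or progression, plus % change in tumor area and in body weight.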

Rattus norvegicus [6] = assay: Percent partial remission in DMBA-induced hormone-dependent mammary carcinoma bearing rats at 0.85 mg/kg/day; assay type: functional; outline: as §2
Rattus norvegicus [7] = assay: Percent complete remission in DMBA-induced hormone-dependent mammary carcinoma bearing rats at 6.83 mg/kg/day; assay type: functional; outline: as §2
Rattus norvegicus [8] = assay: Percent unchanged tumor size in DMBA-induced hormone-dependent mammary carcinoma bearing rats at 0.85 mg/kg/day; assay type: functional; outline: as §2
Rattus norvegicus [9] = assay: Percent change in tumor area in DMBA-induced hormone-dependent mammary carcinoma bearing rats at 1.71 mg/kg/day; assay type: functional; outline: as §2
Rattus norvegicus [10] = assay: Percent change in body weight in DMBA-induced hormone-dependent mammary carcinoma bearing rats at 1.71 mg/kg/day; assay type: functional; outline: as §2
Rattus norvegicus [11] = assay: Percent change in body weight in DMBA-induced hormone-dependent mammary carcinoma bearing rats at 6.83 mg/kg/day; assay type: functional; outline: as §2
Rattus norvegicus [12] = assay: Percent complete remission in DMBA-induced hormone-dependent mammary carcinoma bearing rats at 1.71 mg/kg/day; assay type: functional; outline: as §2
Rattus norvegicus [13] = assay: Percent change in tumor area in DMBA-induced hormone-dependent mammary carcinoma bearing rats at 0.85 mg/kg/day; assay type: functional; outline: as §2
Rattus norvegicus [14] = assay: Percent complete remission in DMBA-induced hormone-dependent mammary carcinoma bearing rats at 0.85 mg/kg/day; assay type: functional; outline: as §2
Rattus norvegicus [15] = assay: Percent tumor progression in DMBA-induced hormone-dependent mammary carcinoma bearing rats at 0.85 mg/kg/day; assay type: functional; outline: as §2
Rattus norvegicus [16] = assay: Percent unchanged tumor size in DMBA-induced hormone-dependent mammary carcinoma bearing rats at 1.71 mg/kg/day; assay type: functional; outline: as §2
Rattus norvegicus [17] = assay: Percent change in tumor area in DMBA-induced hormone-dependent mammary carcinoma bearing rats at 6.83 mg/kg/day; assay type: functional; outline: as §2
Rattus norvegicus [18] = assay: Percent partial remission in DMBA-induced hormone-dependent mammary carcinoma bearing rats at 1.71 mg/kg/day; assay type: functional; outline: as §2
Rattus norvegicus [19] = assay: Percent tumor progression in DMBA-induced hormone-dependent mammary carcinoma bearing rats at 1.71 mg/kg/day; assay type: functional; outline: as §2
Rattus norvegicus [20] = assay: Percent tumor progression in DMBA-induced hormone-dependent mammary carcinoma bearing rats at 6.83 mg/kg/day; assay type: functional; outline: as §2
Rattus norvegicus [21] = assay: Percent change in body weight in DMBA-induced hormone-dependent mammary carcinoma bearing rats at 0.85 mg/kg/day; assay type: functional; outline: as §2
Rattus norvegicus [22] = assay: Percent unchanged tumor size in DMBA-induced hormone-dependent mammary carcinoma bearing rats at 6.83 mg/kg/day; assay type: functional; outline: as §2
Mus musculus [23] = assay: Anti-neoplastic effect in estrogen and progesterone receptor positive hormone-dependent postmenopausal human mammary carcinoma bearing mice at 3 mg/kg/day; assay type: functional; outline: as §1

Compound `CCC(=C(c1ccccc1)c1ccccc1)c1ccccc1` has a Tumor size (Mus musculus [1]) of 1.61 and an RBA [2] of 0.8%.

`CC/C(=C(\c1ccc(OC(C)=O)cc1)c1cccc(OC(C)=O)c1)c1ccc(OC(C)=O)cc1` was tested, and the RBA [2] was 3% and the Tumor size (Mus musculus [3]) was 2.04.

For `CCC(=C(c1ccc(OC(C)=O)cc1)c1ccc(OC(C)=O)cc1)c1ccc(OC(C)=O)cc1`, the RBA [2] was 4.2% and the Tumor size (Mus musculus [3]) was 1.52.

Compound `CC/C(=C(/c1ccccc1)c1cccc(OC(C)=O)c1)c1ccccc1` has a Tumor size (Mus musculus [4]) of 2.12 and an RBA [2] of 0.7%.

`CCC(=C(c1cccc(OC(C)=O)c1)c1cccc(OC(C)=O)c1)c1cccc(OC(C)=O)c1` gave a Tumors (Rattus norvegicus [5]) of 30%, a Tumors (Rattus norvegicus [6]) of 14% and a Change (Rattus norvegicus [7]) of 5%. It also gave a Tumors (Rattus norvegicus [8]) of 44%, a Change (Rattus norvegicus [9]) of 78% and a Change (Rattus norvegicus [10]) of 3.2%. It also gave a Change (Rattus norvegicus [11]) of 3.6%, a Change (Rattus norvegicus [12]) of 3% and a Change (Rattus norvegicus [13]) of 102%. For the same compound, the Tumors (Rattus norvegicus [14]) was 2%, the Tumors (Rattus norvegicus [15]) was 40% and the Tumors (Rattus norvegicus [16]) was 37%. For the same compound, the Change (Rattus norvegicus [17]) was 54%, the RBA [2] was 1.5% and the Tumors (Rattus norvegicus [18]) was 16%. The Tumors (Rattus norvegicus [19]) was 44%, the Tumors (Rattus norvegicus [20]) was 35% and the Change (Rattus norvegicus [21]) was 5.2%. It also gave a Tumors (Rattus norvegicus [22]) of 30% and a Tumor size (Mus musculus [3]) of 2.12.

In the case of `CCC(=C(c1ccccc1)c1ccccc1)c1cccc(OC(C)=O)c1`, the Tumor size (Mus musculus [4]) is reported as 1.04 and the RBA [2] is reported as 1.5%.

Work on `CC/C(=C(/c1ccccc1)c1cccc(OC(C)=O)c1)c1cccc(OC(C)=O)c1` yielded a Tumor size (Mus musculus [23]) of 1.35 and an RBA [2] of 1.1%.

Compound `CC/C(=C(/c1ccccc1)c1ccc(OC(C)=O)cc1)c1ccc(OC(C)=O)cc1` has a Tumor size (Mus musculus [23]) of 0.83 and an RBA [2] of 5.9%.

For `CC/C(=C(\c1ccc(OC(C)=O)cc1)c1cccc(OC(C)=O)c1)c1cccc(OC(C)=O)c1`, the RBA [2] was 2.7% and the Tumor size (Mus musculus [3]) was 1.69.

`CCC(=C(c1cccc(OC(C)=O)c1)c1cccc(OC(C)=O)c1)c1ccccc1` showed a Tumor size (Mus musculus [23]) of 2.4 and an RBA [2] of 1.2%.

`CC/C(=C(/c1ccccc1)c1ccc(OC(C)=O)cc1)c1ccccc1` gave a Tumor size (Mus musculus [4]) of 1.24 and an RBA [2] of 5.7%.

In the case of `CCC(=C(c1ccc(OC(C)=O)cc1)c1ccc(OC(C)=O)cc1)c1ccccc1`, the Tumor size (Mus musculus [23]) is reported as 0.81 and the RBA [2] is reported as 6.8%.

With `CCC(=C(c1ccccc1)c1ccccc1)c1ccc(OC(C)=O)cc1` the Tumor size (Mus musculus [4]) was 1.12 and the RBA [2] was 3.8%.

Compound `CC/C(=C(\c1ccccc1)c1cccc(OC(C)=O)c1)c1ccccc1` has a Tumor size (Mus musculus [4]) of 2.41 and an RBA [2] of 0.3%.

Compound `CC/C(=C(\c1ccccc1)c1ccc(OC(C)=O)cc1)c1ccccc1` has a Tumor size (Mus musculus [4]) of 1.3 and an RBA [2] of 2%.

`CC/C(=C(\c1ccccc1)c1cccc(OC(C)=O)c1)c1cccc(OC(C)=O)c1` gave a Tumor size (Mus musculus [23]) of 2.36 and an RBA [2] of 0.2%.

`CC/C(=C(\c1ccccc1)c1ccc(OC(C)=O)cc1)c1ccc(OC(C)=O)cc1` gave a Tumor size (Mus musculus [23]) of 1.39 and an RBA [2] of 1%.

For `CC/C(=C(/c1ccc(OC(C)=O)cc1)c1cccc(OC(C)=O)c1)c1cccc(OC(C)=O)c1`, the RBA [2] was 1.8% and the Tumor size (Mus musculus [3]) was 2.44.
